Measurements reported in ChEMBL document CHEMBL4765302, “Design, synthesis and biological evaluation of novel histone deacetylase1/2 (HDAC1/2) and cyclin-dependent Kinase2 (CDK2) dual inhibitors against malignant cancer” (Eur J Med Chem, 2020).
Activity calls are given as the source filed them. The calls are words filed in the database; no cut-off is given here.

Assays:
NCI-H460 [1] = assay: Induction of apoptosis in human NCI-H460 cells assessed as late apoptotic cells at 2 uM incubated for 48 hrs by annexin V-FITC and PI staining based flow cytometry (reference value: 6.11 %); assay type: functional
NCI-H460 [2] = assay: Induction of cell cycle arrest in human NCI-H460 cells assessed as reduction in G0/G1 phase at 0.5 to 2 uM incubated for 24 hrs by PI staining based flow cytometry; assay type: functional; settings: dose 0.5-2 µM
Method in brief: (§1)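 Treatment at 2, 1 and 0.5 μM for 24 h, alongside CS055 and roscovitine, against a DMSO (0.1 %) blank. Cells then stained with propidium iodide and analyzed by flow cytometry.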

HeLa [3] = assay: Cytotoxicity against human HeLa cells assessed as effect on cell morphology at 0.5 to 8 micromol incubated for 48 hrs by microscopic analysis; assay type: functional, cell-based; settings: dose 0.5-8 µmol
Method in brief: (§2)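 Five cancer cell lines treated with compound or DMSO (0.1 %) for 48 h. Morphology inspected by light microscopy at 10× objective.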

HCT-116 [4] = assay: Induction of apoptosis in human HCT-116 cells assessed as late apoptotic cells at 1 uM incubated for 48 hrs by annexin V-FITC and PI staining based flow cytometry (reference value: 1.88 %); assay type: functional
A-375 [5] = assay: Induction of apoptosis in human A-375 cells assessed as necrotic cells at 0.5 uM incubated for 48 hrs by annexin V-FITC and PI staining based flow cytometry (reference value: 0.139 %); assay type: functional
A-375 [6] = assay: Induction of apoptosis in human A-375 cells assessed as viable cells at 0.5 uM incubated for 48 hrs by annexin V-FITC and PI staining based flow cytometry (reference value: 96.3 %); assay type: functional; settings: read-out: Activity
HeLa [7] = assay: Induction of apoptosis in human HeLa cells assessed as early apoptotic cells at 0.5 uM incubated for 48 hrs by annexin V-FITC and PI staining based flow cytometry (reference value: 0.528 %); assay type: functional
[8] = Toxicity in Balb/c mouse xenografted with human HCT-116 cells assessed as reduction in body weight at 25 to 100 mg/kg, ip administered for 21 days and measured on day 21; assay type: organism-based; settings: in vivo, 504 h, dose 25-100 mg/kg, time 21 day
Method in brief: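 BALB/c nude mice bearing HCT116 xenografts were dosed once daily by intraperitoneal injection at 25, 50 or 100 mg/kg for 21 days, starting when tumours reached 100-300 mm³. Body weight was tracked over the dosing period and compared with the blank group.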

CDK2/Cyclin A2 = CDK2/Cyclin A2 (Homo sapiens, UniProt P24941); assay: Inhibition of recombinant human N-terminal GST-tagged CDK2/CyclinA2 expressed in baculovirus infected Sf21 cells using histone H1 as substrate incubated for 10 mins by luminescence based assay
A-375 [9] = assay: Antimigratory activity against human A-375 cells assessed as inhibition of migration at 0.5 uM incubated for 48 hrs by microscopic based wound healing test; assay type: functional, cell-based
Method in brief: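 Scratch (wound-healing) migration assay in A375 and H460 cells seeded in 12-well plates. Cells exposed to compound, CS055, roscovitine or DMSO blank for 48 h. At least two independent experiments.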

[10] = AUC (0 to t) in ICR mouse at 20 mg/kg, ip measured upto 24 hrs by LC-MS/MS analysis; settings: in vivo
HCT-116 [11] = assay: Induction of apoptosis in human HCT-116 cells assessed as necrotic cells at 2 uM incubated for 48 hrs by annexin V-FITC and PI staining based flow cytometry (reference value: 0.124 %); assay type: functional
Histone deacetylase 1 = Histone deacetylase 1 (Homo sapiens, UniProt Q13547); assay: Inhibition of recombinant human HDAC1 at 10 uM using SIRT1 as substrate incubated for 10 mins followed by substrate addition and measured after 30 mins by fluorescence based assay relative to control; settings: time 40.0 min
Method in brief: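 Enzyme inhibition of HDAC1 measured at a single concentration of 10 µM, tested alongside the cell-growth screen.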

HCT-116 [12] = assay: Induction of cell cycle arrest in human HCT-116 cells assessed as reduction in G0/G1 phase at 0.5 to 2 uM incubated for 24 hrs by PI staining based flow cytometry; assay type: functional; settings: dose 0.5-2 µM; method in brief: as §1
HCT-116 [13] = assay: Induction of apoptosis in human HCT-116 cells assessed as early apoptotic cells at 0.5 uM incubated for 48 hrs by annexin V-FITC and PI staining based flow cytometry (reference value: 4.14 %); assay type: functional
HeLa [14] = assay: Antiproliferative activity against human HeLa cells assessed as reduction in cell growth incubated for 72 hrs by CCK-8 assay; assay type: functional, cell-based
Method in brief: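 IC50 by CCK-8 assay across five solid-tumour lines (HCT116, HepG2, H460, HeLa, A375). Run only for compounds chosen after the single-concentration screen, with CS055 and roscovitine as references.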

A-375 [15] = assay: Induction of apoptosis in human A-375 cells assessed as necrotic cells at 1 uM incubated for 48 hrs by annexin V-FITC and PI staining based flow cytometry (reference value: 0.139 %); assay type: functional
NCI-H460 [16] = assay: Induction of apoptosis in human NCI-H460 cells assessed as viable cells at 1 uM incubated for 48 hrs by annexin V-FITC and PI staining based flow cytometry (reference value: 90.4 %); assay type: functional; settings: read-out: Activity
HeLa [17] = assay: Induction of apoptosis in human HeLa cells assessed as early apoptotic cells at 2 uM incubated for 48 hrs by annexin V-FITC and PI staining based flow cytometry (reference value: 0.528 %); assay type: functional
NCI-H460 [18] = assay: Induction of apoptosis in human NCI-H460 cells assessed as viable cells at 2 uM incubated for 48 hrs by annexin V-FITC and PI staining based flow cytometry (reference value: 90.4 %); assay type: functional; settings: read-out: Activity
A-375 [19] = assay: Induction of apoptosis in human A-375 cells assessed as early apoptotic cells at 2 uM incubated for 48 hrs by annexin V-FITC and PI staining based flow cytometry (reference value: 1.34 %); assay type: functional
HCT-116 [20] = assay: Induction of apoptosis in human HCT-116 cells assessed as early apoptotic cells at 2 uM incubated for 48 hrs by annexin V-FITC and PI staining based flow cytometry (reference value: 4.14 %); assay type: functional
[21] = Clearance in ICR mouse at 4 mg/kg, iv measured upto 24 hrs by LC-MS/MS analysis; assay type: ADME, organism-based; settings: in vivo
Method in brief: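 Male ICR mice (N=9). Single dose, either 4 mg/kg intravenous or 20 mg/kg intraperitoneal. Parameters derived: T1/2, Tmax, Cmax, AUC0-t, MRT0-t and CL, with F for the intraperitoneal arm.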

HCT-116 [22] = assay: Induction of apoptosis in human HCT-116 cells assessed as necrotic cells at 0.5 uM incubated for 48 hrs by annexin V-FITC and PI staining based flow cytometry (reference value: 0.124 %); assay type: functional
[23] = Tmax in ICR mouse at 20 mg/kg, ip measured upto 24 hrs by LC-MS/MS analysis; settings: in vivo
[24] = Half life in ICR mouse at 20 mg/kg, ip measured upto 24 hrs by LC-MS/MS analysis; settings: in vivo
NCI-H460 [25] = assay: Cytotoxicity against human NCI-H460 cells assessed as effect on cell morphology at 0.5 to 8 micromol incubated for 48 hrs by microscopic analysis; assay type: functional, cell-based; settings: dose 0.5-8 µmol; method in brief: as §2
HeLa [26] = assay: Induction of apoptosis in human HeLa cells assessed as late apoptotic cells at 1 uM incubated for 48 hrs by annexin V-FITC and PI staining based flow cytometry (reference value: 0.870 %); assay type: functional

Chain of Histone deacetylase 1 (Q13547 whole entry): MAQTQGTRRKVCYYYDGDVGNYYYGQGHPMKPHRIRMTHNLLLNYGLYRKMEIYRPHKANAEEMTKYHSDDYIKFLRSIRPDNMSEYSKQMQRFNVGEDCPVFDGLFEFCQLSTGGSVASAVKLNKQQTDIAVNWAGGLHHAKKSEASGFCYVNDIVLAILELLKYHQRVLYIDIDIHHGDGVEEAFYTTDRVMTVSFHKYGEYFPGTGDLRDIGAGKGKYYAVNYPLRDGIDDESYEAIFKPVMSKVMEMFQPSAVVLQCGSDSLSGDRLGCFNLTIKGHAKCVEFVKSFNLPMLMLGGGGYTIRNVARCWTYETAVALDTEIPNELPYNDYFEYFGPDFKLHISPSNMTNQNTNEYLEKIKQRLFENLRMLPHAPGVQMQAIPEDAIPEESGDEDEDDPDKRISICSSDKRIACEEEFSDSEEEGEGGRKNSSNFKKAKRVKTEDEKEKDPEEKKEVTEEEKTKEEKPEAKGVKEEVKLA

IC50 (CDK2/Cyclin A2): 0.8 µM | AUC(0-t) at 24 h [10]: 7.24 µg·h/mL | inhibition (Histone deacetylase 1): 88.7% | IC50 (HeLa [14]): 1.05 µM | clearance [21]: 1.4 L/h/kg | Tmax [23]: 2 h | half-life [24]: 2.84 h
SMILES: Cc1ccc(Nc2nc(Cl)nc3c2ncn3Cc2ccc(C(=O)Nc3ccccc3N)cc2)cc1
Activity (NCI-H460 [1]): 47.1% | Activity (NCI-H460 [2]): Active | Activity (HeLa [3]): Active | Activity (HCT-116 [4]): 14% | Activity (A-375 [5]): 0.852% | viability at 0.5 µM (A-375 [6]): 16.4% | Activity (HeLa [7]): 4.36% | Activity [8]: Non-Toxic | inhibition (A-375 [9]): Active | Activity (HCT-116 [11]): 0.639% | Activity (HCT-116 [12]): Active | Activity (HCT-116 [13]): 60.7% | Activity (A-375 [15]): 0.566% | viability at 1 µM (NCI-H460 [16]): 63.1% | Activity (HeLa [17]): 8.26% | viability at 2 µM (NCI-H460 [18]): 31.9% | Activity (A-375 [19]): 7.19% | Activity (HCT-116 [20]): 76.2% | Activity (HCT-116 [22]): 1.37% | Activity (NCI-H460 [25]): Active | Activity (HeLa [26]): 8.63%
